Test results published in article PMC12804367 (ESMO Open, 2025).
Where two headings read alike, the source gives them in different places.

Assays:
[1] = system: patients with advanced or metastatic solid tumors; assay: Safety, tolerability and DLTs; type: in vivo, human
Summary of the method: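 3 + 3 escalation starting at 16 mg/day once daily or 24 mg/day intermittent (4 days on/3 days off) in 21-day cycles. AEs graded by CTCAE v5.0. DLTs were selected lab abnormalities or AEs at least possibly drug-related during cycle 1, assessed in patients with a DLT or ≥80% of planned doses taken.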

[2] = system: advanced solid tumors; conditions: cited from earlier work
[3] = system: advanced or metastatic solid tumors; assay: Antitumor activity per RECIST v1.1; type: in vivo, human
Summary of the method: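 Open-label, single-arm, 3 + 3 dose-escalation lead-in. Adults with advanced or metastatic solid tumors that had progressed on standard therapy and had ≥1 lesion per RECIST v1.1. Test compound given once daily (16 or 20 mg) or 4 days on/3 days off (24 or 28 mg) in 21-day cycles until progression or toxicity. Response, DCR and PFS were assessed in all dosed patients, with 95% CI.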

[4] = dose escalation intermittent 28 mg (n = 3)
[5] = dose escalation intermittent total (n = 7), any grade
[6] = dose escalation intermittent total (n = 7), grade ≥3
[7] = dose escalation o.d. 16 mg (n = 3)
[8] = dose escalation o.d. 20 mg (n = 6)
[9] = dose escalation o.d. total (n = 9), any grade
[10] = dose escalation o.d. total (n = 9), grade ≥3
[11] = two intermittent dosing groups (n = 7)
[12] = one patient, germline PTEN mutation, metaplastic breast cancer, 20 mg o.d.

## C[C@]1(O)C[C@@](N)(c2ccc(-c3nc4n(c3-c3ccccc3)COc3ccncc3-4)cc2)C1 [TAS-117]
[1]; dose escalation intermittent 24 mg (n = 4)
  TRAE: Rash: 2 (50.0) n (%)
[1]; [4]
  Patients with any TRAE: 3 (100) n (%)
  TRAE: Decreased appetite: 2 (66.7) n (%)
  TRAE: Fatigue: 2 (66.7) n (%)
  TRAE: Hyperglycemia: 2 (66.7) n (%)
  TRAE: Pruritus: 2 (66.7) n (%)
  TRAE: Rash: 2 (66.7) n (%)
  TRAE: Rash maculopapular: 1 (33.3) n (%)
  TRAE: Stomatitis: 3 (100) n (%)
[1]; [5]
  Patients with any TRAE: 5 (71.4) n (%)
  TRAE: Decreased appetite: 2 (28.6) n (%)
  TRAE: Diarrhea: 1 (14.3) n (%)
  TRAE: Fatigue: 4 (57.1) n (%)
  TRAE: Hyperglycemia: 3 (42.9) n (%)
  TRAE: Nausea: 1 (14.3) n (%)
  TRAE: Pruritus: 4 (57.1) n (%)
  TRAE: Rash: 4 (57.1) n (%)
  TRAE: Rash maculopapular: 1 (14.3) n (%)
  TRAE: Stomatitis: 3 (42.9) n (%)
[1]; [6]
  Patients with any TRAE: 3 (42.9) n (%)
  TRAE: Hyperglycemia: 1 (14.3) n (%)
  TRAE: Rash: 1 (14.3) n (%)
  TRAE: Rash maculopapular: 1 (14.3) n (%)
  TRAE: Stomatitis: 2 (28.6) n (%)
[1]; [7]
  Patients with any TRAE: 2 (66.7) n (%)
  TRAE: Hyperglycemia: 1 (33.3) n (%)
  TRAE: Rash: 2 (66.7) n (%)
[1]; [8]
  Patients with any TRAE: 6 (100) n (%)
  TRAE: Decreased appetite: 1 (16.7) n (%)
  TRAE: Diarrhea: 2 (33.3) n (%)
  TRAE: Fatigue: 2 (33.3) n (%)
  TRAE: Hyperglycemia: 1 (16.7) n (%)
  TRAE: Nausea: 1 (16.7) n (%)
  TRAE: Pruritus: 1 (16.7) n (%)
  TRAE: Rash: 4 (66.7) n (%)
  TRAE: Rash maculopapular: 1 (16.7) n (%)
[1]; [9]
  Patients with any TRAE: 8 (88.9) n (%)
  TRAE: Decreased appetite: 1 (11.1) n (%)
  TRAE: Diarrhea: 2 (22.2) n (%)
  TRAE: Fatigue: 2 (22.2) n (%)
  TRAE: Hyperglycemia: 2 (22.2) n (%)
  TRAE: Nausea: 1 (11.1) n (%)
  TRAE: Pruritus: 1 (11.1) n (%)
  TRAE: Rash: 6 (66.7) n (%)
  TRAE: Rash maculopapular: 1 (11.1) n (%)
[1]; [10]
  Patients with any TRAE: 5 (55.6) n (%)
  TRAE: Fatigue: 1 (11.1) n (%)
  TRAE: Rash: 2 (22.2) n (%)
  TRAE: Rash maculopapular: 1 (11.1) n (%)
[1]; dose-escalation part, assessable patients (n = 16), cycle 1
  Patients who experienced a DLT: three
[1]; either dosing regimen
  TEAEs leading to death: No TEAEs leading to death
[1]; intermittent dosing groups
  Patients with dose interruption due to an AE: 57.1%
  Patients with dose reductions due to an AE: 42.9%
[1]; intermittent dosing groups, grade 3 skin exfoliation at 28 mg
  Patients with treatment discontinued due to a TRAE: 14.3%
[1]; o.d. dosing groups, all at 20 mg o.d.
  Patients with treatment-related serious AEs: three
[1]; o.d. dosing regimen
  Patients with AEs leading to dose interruptions: 66.7%
  Patients with AEs leading to dose reductions: 0%
[1]; o.d. dosing regimen (n = 9)
  TRAE: Diarrhea: 22.2%
  TRAE: Fatigue: 22.2%
  TRAE: Hyperglycemia: 22.2%
  TRAE: Rash: 66.7%
[1]; [11]
  Grade ≥3 TRAE: stomatitis: 28.6%
  Grade ≥3 TRAEs: 42.9%
  TRAE: Decreased appetite: 28.6%
  TRAE: Fatigue: 57.1%
  TRAE: Hyperglycemia: 42.9%
  TRAE: Pruritus: 57.1%
  TRAE: Rash: 57.1%
  TRAE: Stomatitis: 42.9%
[2]; PIK3CA-mutant endometrial cancer, 1 out of 16 patients
  Objective responses: 6.3%
[2]; ovarian clear cell carcinoma, 3 out of 20 patients
  Objective responses: 15%
[2]; patients with advanced solid tumors
  Antitumor activity and safety: preliminary antitumor activity and a manageable safety profile
[3]; all cohorts, 95% CI 1.3-3.5 months
  Median PFS: 2.7 months
[3]; all patients, 95% CI 18.4% to 67.1%
  DCR: 41.2%
[3]; o.d. dosing, all at 20 mg
  Patients with stable disease as best response: three
[3]; [12]
  Best overall response: stable disease
  Duration of stable disease / treatment, ongoing at data cut-off: 19.1 months
[3]; one patient, germline PTEN mutation, metaplastic breast cancer, ongoing
  Duration of stable disease / treatment as of manuscript drafting: > 3 years
[3]; patients assessed, n = 15, dose escalation (all-comers)
  Objective response (RECIST v1.1, investigator assessment): None and no patients having a confirmed response
